In ChEMBL document CHEMBL4689842, “EUbOPEN Chemogenomics Library wave 1” (2021):

Tested on: Fibroblast
Assay: Multiplex assay against human fibroblast
Type: toxicity, cell-based
Procedure, shortened: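 Per cents of healthy-nucleus cells form the tubulin, mitochondrial-mass and membrane-permeability phenotype values. Live cells were stained at seeding with Hoechst33342, BioTracker Green Microtubule Cytoskeleton Dye, MitoTracker Red and Annexin V Alexa Fluor 680. After compound addition they were imaged on a CQ1 microscope at 37°C and 5% CO2, and CellPathfinder machine-learning gating split them into Hoechst high-intensity objects or normal cells, normal cells into healthy, pyknosed or fragmented nuclei, and pyknosed cells into mitotic or apoptotic.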

[1] = 12 h, 1 µM, compound concentration 1 uM, replicate 1
[2] = 12 h, 1 µM, compound concentration 1 uM, replicate 2
[3] = 12 h, 10 µM, compound concentration 10 uM, replicate 1
[4] = 12 h, 10 µM, compound concentration 10 uM, replicate 2
[5] = 24 h, 1 µM, compound concentration 1 uM, replicate 1
[6] = 24 h, 1 µM, compound concentration 1 uM, replicate 2
[7] = 24 h, 10 µM, compound concentration 10 uM, replicate 1
[8] = 24 h, 10 µM, compound concentration 10 uM, replicate 2
[9] = 48 h, 1 µM, compound concentration 1 uM, replicate 1
[10] = 48 h, 1 µM, compound concentration 1 uM, replicate 2
[11] = 48 h, 10 µM, compound concentration 10 uM, replicate 1
[12] = 48 h, 10 µM, compound concentration 10 uM, replicate 2

O=C(O)c1ccc2cc(-c3ccc(O)c(C45CC6CC(CC(C6)C4)C5)c3)ccc2c1 [O-DEMETHYLATED ADAPALENE]
Population Apoptotic (%) [1]: 57% | Population Fragmented Nuclei (%) [1]: 36% | Population Healthy Nuclei (%) [1]: 20% | Population Hoechst High Intensity Objects (%) [1]: 18% | Population Membrane Permeable-Phenotype (%) [1]: 31% | Population Mitochondria Different-Phenotype (%) [1]: 21% | Population Mitotic Cells (%) [1]: 42% | Population Normal (%) [1]: 81% | Population Pyknosed Nuclei (%) [1]: 43% | Population Tubulin-Different-Phenotype (%) [1]: 60% | Total Cell Count [1]: 249 | Population Apoptotic (%) [2]: 100% | Population Fragmented Nuclei (%) [2]: 8% | Population Healthy Nuclei (%) [2]: 87% | Population Hoechst High Intensity Objects (%) [2]: 9% | Population Membrane Permeable-Phenotype (%) [2]: 6% | Population Mitochondria Different-Phenotype (%) [2]: 16% | Population Mitotic Cells (%) [2]: 0% | Population Normal (%) [2]: 90% | Population Pyknosed Nuclei (%) [2]: 3% | Population Tubulin-Different-Phenotype (%) [2]: 16% | Total Cell Count [2]: 62 | Population Apoptotic (%) [3]: 72% | Population Fragmented Nuclei (%) [3]: 32% | Population Healthy Nuclei (%) [3]: 37% | Population Hoechst High Intensity Objects (%) [3]: 16% | Population Membrane Permeable-Phenotype (%) [3]: 44% | Population Mitochondria Different-Phenotype (%) [3]: 0% | Population Mitotic Cells (%) [3]: 27% | Population Normal (%) [3]: 83% | Population Pyknosed Nuclei (%) [3]: 30% | Population Tubulin-Different-Phenotype (%) [3]: 33% | Total Cell Count [3]: 115 | Population Apoptotic (%) [4]: 100% | Population Fragmented Nuclei (%) [4]: 11% | Population Healthy Nuclei (%) [4]: 87% | Population Hoechst High Intensity Objects (%) [4]: 2% | Population Membrane Permeable-Phenotype (%) [4]: 1% | Population Mitochondria Different-Phenotype (%) [4]: 16% | Population Mitotic Cells (%) [4]: 0% | Population Normal (%) [4]: 97% | Population Pyknosed Nuclei (%) [4]: 1% | Population Tubulin-Different-Phenotype (%) [4]: 25% | Total Cell Count [4]: 83 | Population Apoptotic (%) [5]: 53% | Population Fragmented Nuclei (%) [5]: 35% | Population Healthy Nuclei (%) [5]: 20% | Population Hoechst High Intensity Objects (%) [5]: 23% | Population Membrane Permeable-Phenotype (%) [5]: 29% | Population Mitochondria Different-Phenotype (%) [5]: 18% | Population Mitotic Cells (%) [5]: 46% | Population Normal (%) [5]: 76% | Population Pyknosed Nuclei (%) [5]: 43% | Population Tubulin-Different-Phenotype (%) [5]: 45% | Total Cell Count [5]: 236 | Population Apoptotic (%) [6]: 100% | Population Fragmented Nuclei (%) [6]: 7% | Population Healthy Nuclei (%) [6]: 89% | Population Hoechst High Intensity Objects (%) [6]: 6% | Population Membrane Permeable-Phenotype (%) [6]: 6% | Population Mitochondria Different-Phenotype (%) [6]: 30% | Population Mitotic Cells (%) [6]: 0% | Population Normal (%) [6]: 93% | Population Pyknosed Nuclei (%) [6]: 3% | Population Tubulin-Different-Phenotype (%) [6]: 18% | Total Cell Count [6]: 60 | Population Apoptotic (%) [7]: 57% | Population Fragmented Nuclei (%) [7]: 28% | Population Healthy Nuclei (%) [7]: 42% | Population Hoechst High Intensity Objects (%) [7]: 21% | Population Membrane Permeable-Phenotype (%) [7]: 55% | Population Mitochondria Different-Phenotype (%) [7]: 0% | Population Mitotic Cells (%) [7]: 42% | Population Normal (%) [7]: 78% | Population Pyknosed Nuclei (%) [7]: 29% | Population Tubulin-Different-Phenotype (%) [7]: 44% | Total Cell Count [7]: 113 | Population Apoptotic (%) [8]: 0% | Population Fragmented Nuclei (%) [8]: 14% | Population Healthy Nuclei (%) [8]: 81% | Population Hoechst High Intensity Objects (%) [8]: 7% | Population Membrane Permeable-Phenotype (%) [8]: 7% | Population Mitochondria Different-Phenotype (%) [8]: 26% | Population Mitotic Cells (%) [8]: 100% | Population Normal (%) [8]: 92% | Population Pyknosed Nuclei (%) [8]: 3% | Population Tubulin-Different-Phenotype (%) [8]: 28% | Total Cell Count [8]: 83 | Population Apoptotic (%) [9]: 78% | Population Fragmented Nuclei (%) [9]: 61% | Population Healthy Nuclei (%) [9]: 26% | Population Hoechst High Intensity Objects (%) [9]: 43% | Population Membrane Permeable-Phenotype (%) [9]: 2% | Population Mitochondria Different-Phenotype (%) [9]: 15% | Population Mitotic Cells (%) [9]: 21% | Population Normal (%) [9]: 56% | Population Pyknosed Nuclei (%) [9]: 12% | Population Tubulin-Different-Phenotype (%) [9]: 5% | Total Cell Count [9]: 267 | Population Apoptotic (%) [10]: 71% | Population Fragmented Nuclei (%) [10]: 18% | Population Healthy Nuclei (%) [10]: 71% | Population Hoechst High Intensity Objects (%) [10]: 14% | Population Membrane Permeable-Phenotype (%) [10]: 11% | Population Mitochondria Different-Phenotype (%) [10]: 1% | Population Mitotic Cells (%) [10]: 28% | Population Normal (%) [10]: 85% | Population Pyknosed Nuclei (%) [10]: 9% | Population Tubulin-Different-Phenotype (%) [10]: 28% | Total Cell Count [10]: 87 | Population Apoptotic (%) [11]: 85% | Population Fragmented Nuclei (%) [11]: 52% | Population Healthy Nuclei (%) [11]: 40% | Population Hoechst High Intensity Objects (%) [11]: 20% | Population Membrane Permeable-Phenotype (%) [11]: 35% | Population Mitochondria Different-Phenotype (%) [11]: 0% | Population Mitotic Cells (%) [11]: 14% | Population Normal (%) [11]: 79% | Population Pyknosed Nuclei (%) [11]: 7% | Population Tubulin-Different-Phenotype (%) [11]: 35% | Total Cell Count [11]: 116 | Population Apoptotic (%) [12]: 66% | Population Fragmented Nuclei (%) [12]: 37% | Population Healthy Nuclei (%) [12]: 58% | Population Hoechst High Intensity Objects (%) [12]: 14% | Population Membrane Permeable-Phenotype (%) [12]: 24% | Population Mitochondria Different-Phenotype (%) [12]: 4% | Population Mitotic Cells (%) [12]: 33% | Population Normal (%) [12]: 85% | Population Pyknosed Nuclei (%) [12]: 3% | Population Tubulin-Different-Phenotype (%) [12]: 46% | Total Cell Count [12]: 99

COc1cc2c(Nc3ccc(NC(=O)c4ccccc4)cc3)ncnc2cc1OCCCN1CCOCC1
Population Apoptotic (%) [1]: 55% | Population Fragmented Nuclei (%) [1]: 25% | Population Healthy Nuclei (%) [1]: 53% | Population Hoechst High Intensity Objects (%) [1]: 35% | Population Membrane Permeable-Phenotype (%) [1]: 9% | Population Mitochondria Different-Phenotype (%) [1]: 10% | Population Mitotic Cells (%) [1]: 44% | Population Normal (%) [1]: 64% | Population Pyknosed Nuclei (%) [1]: 20% | Population Tubulin-Different-Phenotype (%) [1]: 41% | Total Cell Count [1]: 470 | Population Apoptotic (%) [2]: 33% | Population Fragmented Nuclei (%) [2]: 44% | Population Healthy Nuclei (%) [2]: 46% | Population Hoechst High Intensity Objects (%) [2]: 30% | Population Membrane Permeable-Phenotype (%) [2]: 22% | Population Mitochondria Different-Phenotype (%) [2]: 12% | Population Mitotic Cells (%) [2]: 66% | Population Normal (%) [2]: 69% | Population Pyknosed Nuclei (%) [2]: 8% | Population Tubulin-Different-Phenotype (%) [2]: 64% | Total Cell Count [2]: 97 | Population Apoptotic (%) [3]: 82% | Population Fragmented Nuclei (%) [3]: 39% | Population Healthy Nuclei (%) [3]: 49% | Population Hoechst High Intensity Objects (%) [3]: 19% | Population Membrane Permeable-Phenotype (%) [3]: 9% | Population Mitochondria Different-Phenotype (%) [3]: 5% | Population Mitotic Cells (%) [3]: 17% | Population Normal (%) [3]: 80% | Population Pyknosed Nuclei (%) [3]: 11% | Population Tubulin-Different-Phenotype (%) [3]: 4% | Total Cell Count [3]: 250 | Population Apoptotic (%) [4]: 0% | Population Fragmented Nuclei (%) [4]: 70% | Population Healthy Nuclei (%) [4]: 27% | Population Hoechst High Intensity Objects (%) [4]: 41% | Population Membrane Permeable-Phenotype (%) [4]: 0% | Population Mitochondria Different-Phenotype (%) [4]: 7% | Population Mitotic Cells (%) [4]: 100% | Population Normal (%) [4]: 58% | Population Pyknosed Nuclei (%) [4]: 2% | Population Tubulin-Different-Phenotype (%) [4]: 7% | Total Cell Count [4]: 82 | Population Apoptotic (%) [5]: 61% | Population Fragmented Nuclei (%) [5]: 26% | Population Healthy Nuclei (%) [5]: 47% | Population Hoechst High Intensity Objects (%) [5]: 46% | Population Membrane Permeable-Phenotype (%) [5]: 14% | Population Mitochondria Different-Phenotype (%) [5]: 17% | Population Mitotic Cells (%) [5]: 38% | Population Normal (%) [5]: 53% | Population Pyknosed Nuclei (%) [5]: 26% | Population Tubulin-Different-Phenotype (%) [5]: 59% | Total Cell Count [5]: 391 | Population Apoptotic (%) [6]: 58% | Population Fragmented Nuclei (%) [6]: 34% | Population Healthy Nuclei (%) [6]: 42% | Population Hoechst High Intensity Objects (%) [6]: 41% | Population Membrane Permeable-Phenotype (%) [6]: 23% | Population Mitochondria Different-Phenotype (%) [6]: 33% | Population Mitotic Cells (%) [6]: 41% | Population Normal (%) [6]: 58% | Population Pyknosed Nuclei (%) [6]: 24% | Population Tubulin-Different-Phenotype (%) [6]: 52% | Total Cell Count [6]: 85 | Population Apoptotic (%) [7]: 76% | Population Fragmented Nuclei (%) [7]: 31% | Population Healthy Nuclei (%) [7]: 55% | Population Hoechst High Intensity Objects (%) [7]: 22% | Population Membrane Permeable-Phenotype (%) [7]: 6% | Population Mitochondria Different-Phenotype (%) [7]: 3% | Population Mitotic Cells (%) [7]: 24% | Population Normal (%) [7]: 77% | Population Pyknosed Nuclei (%) [7]: 13% | Population Tubulin-Different-Phenotype (%) [7]: 5% | Total Cell Count [7]: 248 | Population Apoptotic (%) [8]: 66% | Population Fragmented Nuclei (%) [8]: 69% | Population Healthy Nuclei (%) [8]: 25% | Population Hoechst High Intensity Objects (%) [8]: 32% | Population Membrane Permeable-Phenotype (%) [8]: 15% | Population Mitochondria Different-Phenotype (%) [8]: 7% | Population Mitotic Cells (%) [8]: 33% | Population Normal (%) [8]: 67% | Population Pyknosed Nuclei (%) [8]: 5% | Population Tubulin-Different-Phenotype (%) [8]: 15% | Total Cell Count [8]: 77
